Laboratory results taken from ChEMBL document CHEMBL1152542, “Synthesis of pentopyranosyl-containing thiodisaccharides. Inhibitory activity against beta-glycosidases” (Bioorg Med Chem, 2009).
Calls of active or inactive are those of the source. The rule behind the calls is not given here.

How the values were obtained:
Beta-galactosidase = Beta-galactosidase (Escherichia coli, UniProt Q8VNN2); assay: Inhibition of Escherichia coli beta-galactosidase by Lineweaver-Burke plot analysis
In short: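 Kinetics of E. coli β-galactosidase with o-nitrophenyl β-D-galactopyranoside (0.2–5.0 mM) in 100 mM sodium phosphate, pH 7.3, with 1.2 mM MgCl₂ and 100 mM 2-mercaptoethanol, 10 min at 37 °C, borate quench, absorbance at 410 nm. Inhibitor was tested at 0, 0.40, 0.80 and 1.20 mM, and data were analysed by Lineweaver–Burk double-reciprocal plot.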

[1] = target: Beta-galactosidase (Escherichia coli) (UniProt Q8VNN2); assay: Inhibition of Escherichia coli beta-galactosidase assessed as formation of o-nitrophenol at 0.4 to 1.2 mM after 10 mins by visible absorption spectroscopy
In short: (§1)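 E. coli β-galactosidase (0.3 U) was incubated with o-nitrophenyl β-D-galactopyranoside (0.2–5.0 mM) in 100 mM sodium phosphate, pH 7.3, containing 1.2 mM MgCl₂ and 100 mM 2-mercaptoethanol, with or without inhibitor, for 10 min at 37 °C. The reaction was quenched with 0.2 M sodium borate, pH 10.0, and released o-nitrophenol was read at 410 nm.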

Prunus dulcis = assay: Inhibition of almond beta-glucosidase at 4 to 6 mM after 15 mins by visible absorption spectroscopy
In short: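 Almond β-glucosidase (2.0 mU) was incubated with p-nitrophenyl β-D-glucopyranoside (0.5–10.0 mM) in 50 mM sodium acetate, pH 5.6, with or without inhibitor (4.0–6.0 mM) for 15 min at 37 °C. The reaction was stopped with sodium borate, pH 10.0, and absorbance was read at 400 nm.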

[2] = target: T1, Exo-1,4-beta-xylosidase xlnD (Aspergillus niger) (UniProt O00089); assay: Inhibition of Aspergillus niger beta-xylosidase at 10 mM after 15 mins by visible absorption spectroscopy
T1 sequence (whole entry): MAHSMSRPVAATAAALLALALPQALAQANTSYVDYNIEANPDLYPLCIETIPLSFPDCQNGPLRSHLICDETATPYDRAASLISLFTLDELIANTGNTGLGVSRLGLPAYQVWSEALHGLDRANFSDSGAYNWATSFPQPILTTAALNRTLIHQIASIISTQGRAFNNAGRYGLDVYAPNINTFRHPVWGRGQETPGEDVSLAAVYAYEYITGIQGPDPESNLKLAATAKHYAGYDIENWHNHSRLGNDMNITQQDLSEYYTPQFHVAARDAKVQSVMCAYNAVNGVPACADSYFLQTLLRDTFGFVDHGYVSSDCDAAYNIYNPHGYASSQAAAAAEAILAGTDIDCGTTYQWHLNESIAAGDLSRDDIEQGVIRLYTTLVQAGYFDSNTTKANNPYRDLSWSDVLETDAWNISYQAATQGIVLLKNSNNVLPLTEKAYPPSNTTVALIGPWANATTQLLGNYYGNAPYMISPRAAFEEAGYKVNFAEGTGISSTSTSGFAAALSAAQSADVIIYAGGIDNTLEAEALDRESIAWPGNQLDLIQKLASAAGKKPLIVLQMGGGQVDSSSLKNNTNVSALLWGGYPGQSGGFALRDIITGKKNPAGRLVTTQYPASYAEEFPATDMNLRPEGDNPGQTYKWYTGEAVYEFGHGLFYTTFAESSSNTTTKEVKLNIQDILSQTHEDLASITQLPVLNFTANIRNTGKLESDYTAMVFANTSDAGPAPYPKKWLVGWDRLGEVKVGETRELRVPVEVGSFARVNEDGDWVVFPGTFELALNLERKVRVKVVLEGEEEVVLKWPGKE
In short: (§2)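 A. niger β-xylosidase (0.04 U) was incubated with p-nitrophenyl β-D-xylopyranoside (0.5–10.0 mM) in 50 mM sodium acetate, pH 5.0, with or without inhibitor (2.0–10.0 or 5.0–15.0 mM) for 15 min at 25 °C. The reaction was stopped with 0.2 M sodium borate, pH 10.0, and absorbance was read at 400 nm.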

[3] = target: Beta-galactosidase (Escherichia coli) (UniProt Q8VNN2); assay: Inhibition of Escherichia coli beta-galactosidase assessed as formation of o-nitrophenol at 0.6 to 4 mM after 10 mins by visible absorption spectroscopy
[4] = target: T1, Exo-1,4-beta-xylosidase xlnD (Aspergillus niger); assay: Inhibition of Aspergillus niger beta-xylosidase at 15 mM after 15 mins by visible absorption spectroscopy; in short: as §2
[5] = target: Beta-galactosidase (Escherichia coli) (UniProt Q8VNN2); assay: Inhibition of Escherichia coli beta-galactosidase assessed as formation of o-nitrophenol at 0.01 to 0.05 mM after 10 mins by visible absorption spectroscopy; in short: as §1

Beta-galactosidase (Escherichia coli), sequence (Q8VNN2 whole entry, looked up): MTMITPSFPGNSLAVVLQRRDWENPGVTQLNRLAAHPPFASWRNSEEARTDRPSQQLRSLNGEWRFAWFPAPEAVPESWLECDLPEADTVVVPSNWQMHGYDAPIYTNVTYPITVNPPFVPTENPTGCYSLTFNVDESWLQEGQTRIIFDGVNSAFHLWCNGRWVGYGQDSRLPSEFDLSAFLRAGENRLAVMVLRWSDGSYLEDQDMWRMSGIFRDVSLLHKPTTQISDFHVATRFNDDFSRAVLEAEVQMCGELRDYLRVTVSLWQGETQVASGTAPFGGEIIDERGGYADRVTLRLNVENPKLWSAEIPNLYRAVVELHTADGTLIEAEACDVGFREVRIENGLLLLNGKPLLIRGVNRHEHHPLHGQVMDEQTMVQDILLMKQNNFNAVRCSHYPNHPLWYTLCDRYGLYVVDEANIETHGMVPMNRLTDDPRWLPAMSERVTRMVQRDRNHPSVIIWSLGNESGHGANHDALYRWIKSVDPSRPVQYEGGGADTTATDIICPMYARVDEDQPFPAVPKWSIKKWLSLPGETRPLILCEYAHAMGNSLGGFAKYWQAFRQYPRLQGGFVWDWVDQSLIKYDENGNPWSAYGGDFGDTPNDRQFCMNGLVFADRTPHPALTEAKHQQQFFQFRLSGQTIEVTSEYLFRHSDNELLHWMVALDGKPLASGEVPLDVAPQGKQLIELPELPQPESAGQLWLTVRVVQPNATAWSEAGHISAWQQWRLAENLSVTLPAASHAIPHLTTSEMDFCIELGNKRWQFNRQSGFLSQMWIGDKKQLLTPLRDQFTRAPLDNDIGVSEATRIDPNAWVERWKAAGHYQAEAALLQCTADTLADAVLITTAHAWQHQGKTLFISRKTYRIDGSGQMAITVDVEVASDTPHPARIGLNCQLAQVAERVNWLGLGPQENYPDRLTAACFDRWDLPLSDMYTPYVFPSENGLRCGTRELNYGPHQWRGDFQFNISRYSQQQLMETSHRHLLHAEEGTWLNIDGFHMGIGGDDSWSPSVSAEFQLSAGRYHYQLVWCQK
Beta-galactosidase, sequence (Q8VNN2 whole entry): as the sequence (Q8VNN2 whole entry, looked up) above

SMILES: OC[C@H]1O[C@@H](S[C@@H]2CO[C@@H](OCc3ccccc3)[C@H](O)C2)[C@H](O)[C@@H](O)[C@H]1O
- Ki (Beta-galactosidase): 800 µM
- Activity [1]: Active

SMILES: CC(C)O[C@H]1O[C@H](CO)[C@H](S[C@@H]2OC[C@@H](O)[C@H](O)[C@H]2O)C[C@@H]1O
- Ki (Beta-galactosidase): 120 µM
- inhibition (Prunus dulcis): inactive
- inhibition [2]: inactive
- inhibition [3]: inactive

SMILES: CC(C)O[C@H]1O[C@H](CO)[C@H](S[C@@H]2OC[C@@H](O)[C@H](O)[C@H]2O)C[C@H]1O
- Ki (Beta-galactosidase): 160 µM
- inhibition (Prunus dulcis): inactive
- inhibition [4]: inactive
- inhibition [3]: inactive

SMILES: OC[C@H]1O[C@@H](S[C@@H]2CO[C@@H](OCc3ccccc3)[C@@H](O)C2)[C@H](O)[C@@H](O)[C@H]1O
- Ki (Beta-galactosidase): 32 µM
- Activity [5]: Active
